Published values pooled from the literature.
Compare with care: the assays were run in different laboratories.
Cell line: HepG2
Read-out: cell growth or viability

| Compound | technique | time | CC50 |
| --- | --- | --- | --- |
| C[n+]1cc2c3c(ccc2c2ccc4cc5c(cc4c21)OCO5)OCO3 | ATP luminescence | 72 h | 9.44 µM |
| c1cc(-c2ccc3ncnc(Nc4ncco4)c3c2)nc(N2CCOCC2)n1 | MTT | 48 h | 26 µM |
| CN(CC(=O)Nc1ccc(N(C)c2ccc(Cl)cc2)c(Cl)c1)c1ccccc1N1CCCC1=O | ATP luminescence | 48 h | > 40 µM |
| CC(=O)OC[C@H]1O[C@@H]([S-])[C@H](OC(C)=O)[C@@H](OC(C)=O)[C@@H]1OC(C)=O.CCP(CC)CC.[Au+] | ATP luminescence | 72 h | 9.81 µM |
| CN(CC(=O)Nc1ccc(N(C)c2ccc(Cl)c(Cl)c2)cc1)c1ccccc1N1CCCC1=O | ATP luminescence | 48 h | > 40 µM |
| Clc1ccc(Nc2ncnc3ccc(-c4cccc(N5CCOCC5)c4)cc23)cc1Cl | MTT | 48 h | > 40 µM |
| N=C(CC(O)c1nc2ccccc2c2ccc(Cl)cc12)Nc1ccc(F)cc1 (centres unmarked) | neutral red | 24 h | > 25 µM |
| CN1CCN(c2cccc(-c3ccc4ncnc(Nc5ccc(Cl)c(C(F)(F)F)c5)c4c3)c2)CC1 | MTT | 48 h | 15 µM |
| CC(C)N(c1ccc(Cl)c(F)c1)c1ccc(NC(=O)CN(C)c2ccccc2N2CCCC2=O)c(F)c1 | ATP luminescence | 48 h | > 40 µM |
| N=C(CC(O)c1cc2cccnc2c2cccnc12)Nc1ccc(F)cc1 (centres unmarked) | neutral red | 24 h | 265 µM |
| CC(=O)[C@]1(O)Cc2c(O)c3c(c(O)c2[C@@H](O[C@H]2C[C@H](N)[C@H](O)[C@H](C)O2)C1)C(=O)c1ccccc1C3=O | ATP luminescence | 72 h | 0.14 µM |
| N=C(CC(O)c1nc2ccccc2c2ccc(Br)cc12)Nc1ccc(F)cc1 (centres unmarked) | neutral red | 24 h | > 25 µM |
| c1cc(-c2ccc3ncnc(NC4CCOCC4)c3c2)cc(N2CCOCC2)c1 | MTT | 48 h | 26 µM |
| O=C(CNc1ccccc1N1CCCC1=O)Nc1ccc(Oc2cccc(Cl)c2)cc1 | ATP luminescence | 48 h | > 40 µM |
| O=C1c2ccccc2C(=O)c2c(NCCc3ccc(O)cc3)ccc(NCCc3ccc(O)cc3)c21 | ATP luminescence | 72 h | 16.1 µM |
| CN1CCN(c2cccc(-c3ccc4ncnc(Nc5ccc(Cl)c(Cl)c5)c4c3)c2)CC1 | MTT | 48 h | 14 µM |
| Cc1ccc(N(C)c2ccc(NC(=O)CN(C)c3cccnc3N3CCCC3=O)cc2)cc1 | ATP luminescence | 48 h | > 40 µM |
